Converted amounts (≈) assume the structure as drawn.
system: not listed separately; test: Antioxidant activity assessed as nitric oxide radical scavenging activity after 150 mins; format: functional; settings: not given
How it was run: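 10 mM sodium nitroprusside (4 mL), PBS pH 7.4 (1 mL) and sample or ascorbic acid in DMSO (1 mL, 12.5–100 µg/mL), incubated 150 min at 25 °C. Nitrite detected with sulphanilic acid (5 min) then naphthylethylenediamine (30 min, diffused light). Read at […]. Triplicate. % inhibition = [1 − (Vt/Vc)] × 100. IC50 derived from it.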

Question: Which IC50 does the source give for `CCOC(=O)c1cnn(-c2nc(-c3ccc(N(C)C)cc3)c(C#N)c(=O)n2C)c1N` here?
Answer: 115 µg/mL (≈ 282 µM)

system: not listed separately; test: Antioxidant activity assessed as hydrogen peroxide scavenging activity after 10 mins; format: functional; settings: not given
How it was run: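 H2O2 (20 mM) in PBS pH 7.4. 1 mL of sample or ascorbic acid in methanol (12.5–100 µg/mL) added to 2 mL H2O2 solution. A230 read after 10 min. % inhibition = [1 − (Vt/Vc)] × 100. Triplicate, averaged. IC50 derived from % inhibition across concentrations.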

Question: Which IC50 does the source give for `CCOC(=O)c1cnn(-c2nc(-c3ccc(N(C)C)cc3)c(C#N)c(=O)n2C)c1N` here?
Answer: 119 µg/mL (≈ 292 µM)

system: not listed separately; test: Antioxidant activity assessed as inhibition of lipid peroxidation using egg lecithin liposomes incubated for 1 hr; format: functional; settings: not given
How it was run: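 Egg lecithin (3 mg/mL, phosphate buffer pH 7.4) sonicated 10 min to form liposomes. Sample or ascorbic acid (12.5–100 µg/mL) added. Peroxidation induced with FeCl3 and L-ascorbic acid, 1 h at 37 °C. Stopped with HCl/TCA/TBA/BHA, boiled 15 min, centrifuged, supernatant read at 532 nm. Triplicate. % inhibition vs control. IC50 derived.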

Question: For `CCOC(=O)c1cnn(-c2nc(-c3ccc(N(C)C)cc3)c(C#N)c(=O)n2C)c1N`, which IC50 is on record?
Answer: 111 µg/mL (≈ 272 µM)

system: not listed separately; test: Antioxidant activity assessed as potassium ferricyanide ion reducing power after 20 mins; format: functional; settings: not given
How it was run: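 Oyaizu method. Samples or ascorbic acid in DMF (12.5–100 µg/mL) mixed with 0.2 M phosphate buffer pH 6.6 and 1% potassium ferricyanide, 20 min at 50 °C. 10% TCA added, centrifuged. Supernatant mixed with water and 0.1% FeCl3, read at 700 nm. % = [(Vt/Vc) − 1] × 100. IC50 derived.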

Question: With `CCOC(=O)c1cnn(-c2nc(-c3ccc(N(C)C)cc3)c(C#N)c(=O)n2C)c1N` as the compound, how does the IC50 read?
Answer: 98 µg/mL (≈ 241 µM)

system: not listed separately; test: Antiinflammatory activity assessed as inhibition of albumin denaturation at 100 ug/ml by UV-visible spectrophotometry; format: functional; settings: not given
How it was run: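 Compounds dissolved in minimal DMF, diluted in PBS pH 7.4 (final DMF <2.5%). 1 mL test solution (100 µg/mL) plus 1 mL 1% albumin in PBS, 15 min at 27 ± 1 °C, then heated 10 min at 60 ± 1 °C. After cooling, turbidity read at 660 nm. % inhibition = [(Vt/Vc) − 1] × 100 against a no-drug control. Triplicate, averaged. Diclofenac standard.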

Question: With `CCOC(=O)c1cnn(-c2nc(-c3ccc(N(C)C)cc3)c(C#N)c(=O)n2C)c1N` as the compound, how does the inhibition read?
Answer: 20.4%

system: Metaphire posthuma; test: Anthelmintic activity against Pheretima posthuma assessed as time taken for complete parasite paralysis at 0.1% w/v; format: functional; settings: not given
How it was run: (§1)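 Earthworms (Pheretima posthuma) exposed to test solutions at 0.1, 0.2 and 0.5% w/v; time in minutes to complete paralysis (worms motionless) recorded. Albendazole as standard. Mean of three determinations ± S.D.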

Question: Which Time does the source give for `CCOC(=O)c1cnn(-c2nc(-c3ccc(N(C)C)cc3)c(C#N)c(=O)n2C)c1N` here?
Answer: 41.45 min

system: Metaphire posthuma; test: Anthelmintic activity against Pheretima posthuma assessed as time taken for complete parasite paralysis at 0.2% w/v; format: functional; settings: not given; how it was run: as §1

Question: For `CCOC(=O)c1cnn(-c2nc(-c3ccc(N(C)C)cc3)c(C#N)c(=O)n2C)c1N`, which Time is on record?
Answer: 46.58 min

system: Metaphire posthuma; test: Anthelmintic activity against Pheretima posthuma assessed as time taken for complete parasite paralysis at 0.5% w/v; format: functional; settings: not given; how it was run: as §1

Question: With `CCOC(=O)c1cnn(-c2nc(-c3ccc(N(C)C)cc3)c(C#N)c(=O)n2C)c1N` as the compound, how does the Time read?
Answer: 42.87 min

system: Metaphire posthuma; test: Anthelmintic activity against Pheretima posthuma assessed as time taken for parasite death at 0.1% w/v; format: functional; settings: not given
How it was run: (§2)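 Earthworms (Pheretima posthuma, spelled Perituma posthuma in text) exposed to test compounds at 0.1, 0.2 and 0.5% w/v. Albendazole served as standard, with an untreated control. Paralysis was recorded as the time until worms became motionless, then time to death was recorded, in minutes. Each value is the mean of three determinations with S.D.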

Question: For `CCOC(=O)c1cnn(-c2nc(-c3ccc(N(C)C)cc3)c(C#N)c(=O)n2C)c1N`, which Time is on record?
Answer: 49.79 min

system: Metaphire posthuma; test: Anthelmintic activity against Pheretima posthuma assessed as time taken for parasite death at 0.2% w/v; format: functional; settings: not given; how it was run: as §2

Question: For `CCOC(=O)c1cnn(-c2nc(-c3ccc(N(C)C)cc3)c(C#N)c(=O)n2C)c1N`, which Time is on record?
Answer: 57.55 min

system: Metaphire posthuma; test: Anthelmintic activity against Pheretima posthuma assessed as time taken for parasite death at 0.5% w/v; format: functional; settings: not given; how it was run: as §2

Question: Which Time does the source give for `CCOC(=O)c1cnn(-c2nc(-c3ccc(N(C)C)cc3)c(C#N)c(=O)n2C)c1N` here?
Answer: 58.72 min

system: Escherichia coli; test: Antimicrobial activity against Escherichia coli at 25 ug/ml by agar plate diffusion technique; format: functional; settings: read-out: IZ
How it was run: (§3)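 Agar plate diffusion against E. coli, P. aeruginosa, S. aureus and B. subtilis, with compounds at 25, 50 and 100 µg/mL. Streptomycin as standard.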

Question: With `CCOC(=O)c1cnn(-c2nc(-c3ccc(N(C)C)cc3)c(C#N)c(=O)n2C)c1N` as the compound, how does the zone of inhibition at 25 µg/mL read?
Answer: 11.1 mm

system: Escherichia coli; test: Antimicrobial activity against Escherichia coli at 50 ug/ml by agar plate diffusion technique; format: functional; settings: read-out: IZ; how it was run: as §3

Question: For `CCOC(=O)c1cnn(-c2nc(-c3ccc(N(C)C)cc3)c(C#N)c(=O)n2C)c1N`, which zone of inhibition at 50 µg/mL is on record?
Answer: 10.2 mm

system: Escherichia coli; test: Antimicrobial activity against Escherichia coli at 100 ug/ml by agar plate diffusion technique; format: functional; settings: read-out: IZ; how it was run: as §3

Question: For `CCOC(=O)c1cnn(-c2nc(-c3ccc(N(C)C)cc3)c(C#N)c(=O)n2C)c1N`, which zone of inhibition at 100 µg/mL is on record?
Answer: 14 mm

system: Pseudomonas aeruginosa; test: Antimicrobial activity against Pseudomonas aeruginosa at 25 ug/ml by agar plate diffusion technique; format: functional; settings: read-out: IZ; how it was run: as §3

Question: With `CCOC(=O)c1cnn(-c2nc(-c3ccc(N(C)C)cc3)c(C#N)c(=O)n2C)c1N` as the compound, how does the zone of inhibition at 25 µg/mL read?
Answer: 8.29 mm

system: Pseudomonas aeruginosa; test: Antimicrobial activity against Pseudomonas aeruginosa at 50 ug/ml by agar plate diffusion technique; format: functional; settings: read-out: IZ; how it was run: as §3

Question: For `CCOC(=O)c1cnn(-c2nc(-c3ccc(N(C)C)cc3)c(C#N)c(=O)n2C)c1N`, which zone of inhibition at 50 µg/mL is on record?
Answer: 11.9 mm

system: Pseudomonas aeruginosa; test: Antimicrobial activity against Pseudomonas aeruginosa at 100 ug/ml by agar plate diffusion technique; format: functional; settings: read-out: IZ; how it was run: as §3

Question: For `CCOC(=O)c1cnn(-c2nc(-c3ccc(N(C)C)cc3)c(C#N)c(=O)n2C)c1N`, which zone of inhibition at 100 µg/mL is on record?
Answer: 16.7 mm

system: Bacillus subtilis; test: Antimicrobial activity against Bacillus subtilis at 25 ug/ml by agar plate diffusion technique; format: functional; settings: read-out: IZ; how it was run: as §3

Question: For `CCOC(=O)c1cnn(-c2nc(-c3ccc(N(C)C)cc3)c(C#N)c(=O)n2C)c1N`, which zone of inhibition at 25 µg/mL is on record?
Answer: 11.2 mm

system: Bacillus subtilis; test: Antimicrobial activity against Bacillus subtilis at 50 ug/ml by agar plate diffusion technique; format: functional; settings: read-out: IZ; how it was run: as §3

Question: With `CCOC(=O)c1cnn(-c2nc(-c3ccc(N(C)C)cc3)c(C#N)c(=O)n2C)c1N` as the compound, how does the zone of inhibition at 50 µg/mL read?
Answer: 14.8 mm

system: Bacillus subtilis; test: Antimicrobial activity against Bacillus subtilis at 100 ug/ml by agar plate diffusion technique; format: functional; settings: read-out: IZ; how it was run: as §3

Question: Which zone of inhibition at 100 µg/mL does the source give for `CCOC(=O)c1cnn(-c2nc(-c3ccc(N(C)C)cc3)c(C#N)c(=O)n2C)c1N` here?
Answer: 20.9 mm

system: Staphylococcus aureus; test: Antimicrobial activity against Staphylococcus aureus at 25 ug/ml by agar plate diffusion technique; format: functional; settings: read-out: IZ; how it was run: as §3

Question: With `CCOC(=O)c1cnn(-c2nc(-c3ccc(N(C)C)cc3)c(C#N)c(=O)n2C)c1N` as the compound, how does the zone of inhibition at 25 µg/mL read?
Answer: 10.1 mm

system: Staphylococcus aureus; test: Antimicrobial activity against Staphylococcus aureus at 50 ug/ml by agar plate diffusion technique; format: functional; settings: read-out: IZ; how it was run: as §3

Question: Which zone of inhibition at 50 µg/mL does the source give for `CCOC(=O)c1cnn(-c2nc(-c3ccc(N(C)C)cc3)c(C#N)c(=O)n2C)c1N` here?
Answer: 13.5 mm

system: Staphylococcus aureus; test: Antimicrobial activity against Staphylococcus aureus at 100 ug/ml by agar plate diffusion technique; format: functional; settings: read-out: IZ; how it was run: as §3

Question: With `CCOC(=O)c1cnn(-c2nc(-c3ccc(N(C)C)cc3)c(C#N)c(=O)n2C)c1N` as the compound, how does the zone of inhibition at 100 µg/mL read?
Answer: 16.5 mm

system: Candida albicans; test: Antimicrobial activity against Candida albicans at 25 ug/ml by paper disc method; format: functional; settings: read-out: IZ
How it was run: (§4)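 Paper disc method against A. niger and C. albicans, with compounds at 25, 50 and 100 µg/mL. Amphotericin-B as standard.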

Question: For `CCOC(=O)c1cnn(-c2nc(-c3ccc(N(C)C)cc3)c(C#N)c(=O)n2C)c1N`, which zone of inhibition at 25 µg/mL is on record?
Answer: 10.4 mm

system: Candida albicans; test: Antimicrobial activity against Candida albicans at 50 ug/ml by paper disc method; format: functional; settings: read-out: IZ; how it was run: as §4

Question: With `CCOC(=O)c1cnn(-c2nc(-c3ccc(N(C)C)cc3)c(C#N)c(=O)n2C)c1N` as the compound, how does the zone of inhibition at 50 µg/mL read?
Answer: 13.7 mm

system: Candida albicans; test: Antimicrobial activity against Candida albicans at 100 ug/ml by paper disc method; format: functional; settings: read-out: IZ; how it was run: as §4

Question: With `CCOC(=O)c1cnn(-c2nc(-c3ccc(N(C)C)cc3)c(C#N)c(=O)n2C)c1N` as the compound, how does the zone of inhibition at 100 µg/mL read?
Answer: 17.7 mm

system: Aspergillus niger; test: Antimicrobial activity against Aspergillus niger at 25 ug/ml by paper disc method; format: functional; settings: read-out: IZ; how it was run: as §4

Question: Which zone of inhibition at 25 µg/mL does the source give for `CCOC(=O)c1cnn(-c2nc(-c3ccc(N(C)C)cc3)c(C#N)c(=O)n2C)c1N` here?
Answer: 10.2 mm

system: Aspergillus niger; test: Antimicrobial activity against Aspergillus niger at 50 ug/ml by paper disc method; format: functional; settings: read-out: IZ; how it was run: as §4

Question: Which zone of inhibition at 50 µg/mL does the source give for `CCOC(=O)c1cnn(-c2nc(-c3ccc(N(C)C)cc3)c(C#N)c(=O)n2C)c1N` here?
Answer: 12.2 mm

system: Aspergillus niger; test: Antimicrobial activity against Aspergillus niger at 100 ug/ml by paper disc method; format: functional; settings: read-out: IZ; how it was run: as §4

Question: Which zone of inhibition at 100 µg/mL does the source give for `CCOC(=O)c1cnn(-c2nc(-c3ccc(N(C)C)cc3)c(C#N)c(=O)n2C)c1N` here?
Answer: 18.3 mm

Source: ChEMBL document CHEMBL1821590, “Novel dihydropyrimidines and its pyrazole derivatives: synthesis and pharmacological screening” (Eur J Med Chem, 2011)
